Source: ChEMBL document CHEMBL1671787, “2-Aminothiazoles as therapeutic leads for prion diseases” (J Med Chem, 2011)

Experiments:
[1] = Antiprion activity against PrPsc infected in dividing mouse ScN2a-cl3 cells assessed as reduction in prion load after 5 days by ELISA; assay type: cell-based; settings: N2a-cl3, 120 h
Summary of the method: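 ScN2a (RML-infected N2a) cells seeded at 40,000 cells/well in MEM with 10% FBS, GlutaMax, 500 µg/mL geneticin. Compounds added 4 h after seeding, 0.5% final DMSO. Incubated 5 days at 37 °C, 5% CO2. Lysates captured on D18-coated ELISA plates overnight at 4 °C, then HRP-D13 antibody 1 h. EC50 is the mean of three determinations.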

Liver microsomes = experiment: Metabolic stability in rat liver microsomes assessed as half life by LC-MS/MS analysis; assay type: ADME, Microsome
Summary of the method: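 Compound at 1 µM final (0.6% acetonitrile, 0.01% DMSO) in PBS pH 7.4. Incubated with rat hepatic microsomes (~0.3 mg/mL), 1 mM NADPH and 4 mM UDPGA or PBS at 37 °C. Samples taken at 0, 1, 10, 30 and 60 min and quenched in acetonitrile with carbamazepine internal standard. Remaining parent measured by LCMS; duplicate incubations. Midazolam and 4-nitrophenol served as controls.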

MDCK [2] = experiment: Permeability across apical to basolateral side MDR1-expressing MDCK cells; assay type: ADME, cell-based, Canis lupus familiaris; settings: dog
Summary of the method: (§1)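 MDR1-MDCK monolayers grown 5–10 days on 1 µm filters. Compound at 10 µM in HBSS pH 7.4 with 25 mM HEPES and 0.05% PS80, added to the apical or basolateral donor chamber. Receiver samples taken every 20 min and quantified by HPLC/UV/MS. Permeability coefficients calculated per interval and averaged; run in duplicate.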

MDCK [3] = experiment: Permeability across basolateral to apical side MDR1-expressing MDCK cells; assay type: ADME, cell-based, Canis lupus familiaris; settings: dog; summary of the method: as §1
Brain [4] = experiment: Drug uptake in FVB mouse brain at 130 mg/kg/day, po administered as part of liquid diet for 3 days; assay type: ADME, organism-based; set-up: route oral; settings: in vivo, 72 h
Summary of the method: (§2)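 Wild-type FVB mice (~25 g), three per dose group sharing a cage. Compound was dissolved in PEG400 and diluted into a liquid diet of homogenized rodent feed, cocoa and water. Diet given ad libitum for 3 days; daily dose estimated from ~20 mL/day intake. Doses were 0, 40, 80, 130 or 210 mg/kg/day. After CO2 euthanasia, brain was homogenized with four-fold water and measured by LC-MS.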

Brain [5] = experiment: Drug uptake in FVB mouse brain at 40 to 210 mg/kg/day, po administered as part of liquid diet for 3 days; assay type: ADME, organism-based; set-up: route oral; settings: in vivo, 72 h; summary of the method: as §2
Nucleic Acid = experiment: Ratio of drug level in FVB mouse to EC50 for PrPsc
Summary of the method: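 Brain (and plasma) levels in wild-type FVB mice given 0, 40, 80, 130 or 210 mg/kg/day for 3 days in liquid rodent diet (PEG400 stock diluted with feed, cocoa, water), 3 mice per dose. At an arbitrary point after feeding (pseudo steady-state), brain homogenised and assayed by LC-MS. Levels set against the mean EC50 from 3 determinations in ScN2a-cl3 cells (5-day PrPSc ELISA).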

| Structure (SMILES) | EC50 [1] | also measured |
| --- | --- | --- |
| Cc1ccc(Nc2nc(-c3ccc(-c4ccccn4)s3)cs2)nc1 | 1230 nM |  |
| Cc1ccnc(Nc2nc(-c3cc(-c4ccccc4)no3)cs2)c1 | 1270 nM |  |
| FC(F)(F)Oc1ccc(-c2csc(Nc3cc4ccccc4cn3)n2)cc1 | > 32000 nM |  |
| c1ccc(-c2cc(-c3csc(Nc4ccccn4)n3)on2)cc1 | 600 nM |  |
| c1ccc(-c2csc(Nc3cc4ccccc4cn3)n2)cc1 | 3080 nM |  |
| CNc1nc(-c2ccc(OC)c(OC)c2)cs1 | > 32000 nM |  |
| COc1ccc(-c2csc(Nc3cc4ccccc4cn3)n2)cc1 | 340 nM |  |
| COc1ccc(Nc2nc(-c3ccc(OC)c(OC)c3)cs2)nc1 |  | t1/2 (Liver microsomes): 45 min |
| COc1ccc(-c2csc(NC(=O)c3cc4ccccc4cn3)n2)cc1OC | 8180 nM |  |
| COc1ccccc1-c1csc(Nc2ccc(C)cn2)n1 | > 29000 nM |  |
| COc1ccc(-c2csc(N(C)c3cc4ccccc4cn3)n2)cc1OC | 140 nM |  |
| COc1ccc(-c2csc(Nc3ccc4ccccc4c3)n2)cc1OC | 390 nM |  |
| c1ccc2cc(Nc3nc(-c4ccncc4)cs3)ncc2c1 | 310 nM |  |
| COc1ccc(Nc2nc(-c3cc(-c4ccccc4)no3)cs2)nc1 | 230 nM |  |
| Cc1ccc(Nc2nc(-c3cc(-c4ccccc4)no3)cs2)nc1 | 940 nM | permeability (MDCK [2]): 6.8 ×10⁻⁶ cm/s; permeability (MDCK [3]): 8.3 ×10⁻⁶ cm/s; t1/2 (Liver microsomes): 151 min; Drug uptake (Brain [4]): Active; Drug uptake (Brain [5]): Active; Ratio (Nucleic Acid): 25 |
| COc1ccc(-c2csc(Nc3cc4ccccc4cn3)n2)cc1OC |  | t1/2 (Liver microsomes): 83 min |
| Cc1csc(Nc2cc3ccccc3cn2)n1 | > 32000 nM |  |
| COc1ccc(-c2csc(Nc3ncccc3C)n2)cc1OC | 7290 nM |  |
| c1ccc(-c2cc(-c3csc(Nc4cc5ccccc5cn4)n3)on2)cc1 | 800 nM |  |
| c1ccc(-c2ccc(-c3csc(Nc4cc5ccccc5cn4)n3)s2)nc1 | 2010 nM |  |
| COc1ccnc(Nc2nc(-c3cc(-c4ccccc4)no3)cs2)c1 | 250 nM |  |
| COc1ccc(-c2csc(C(=O)Nc3cc4ccccc4cn3)n2)cc1OC | > 10000 nM |  |

| Structure (SMILES) | EC50 [1] | also measured |
| --- | --- | --- |
| COc1ccc(-c2csc(Nc3cnccn3)n2)cc1OC | 15600 nM |  |
| COc1ccc(-c2csc(Nc3ccc(C)cn3)n2)cc1 | 3030 nM |  |
| COc1ccc(-c2csc(Nc3ncccn3)n2)cc1OC | 3930 nM |  |
| COc1cc2c(cc1OC)-c1nc(Nc3ccc(C)cn3)sc1C2 | 5590 nM |  |
| Cc1ccc(Nc2nc(-c3ccncc3)cs2)nc1 | 1570 nM | permeability (MDCK [2]): 32.6 ×10⁻⁶ cm/s; permeability (MDCK [3]): 42.3 ×10⁻⁶ cm/s; t1/2 (Liver microsomes): 20 min |
| Cc1ccc(Nc2nc(-c3ccccn3)cs2)nc1 | 860 nM |  |
| COc1ccc(-c2csc(N(C(C)=O)c3cc4ccccc4cn3)n2)cc1OC | 81 nM |  |
| Cc1ccc(Nc2nc(-c3c(-c4ccccc4)noc3C)cs2)nc1 | > 26000 nM | permeability (MDCK [2]): 11.2 ×10⁻⁶ cm/s; permeability (MDCK [3]): 8.6 ×10⁻⁶ cm/s; t1/2 (Liver microsomes): 19 min |
| COc1ccc(-c2csc(Nc3cc(C)ccn3)n2)cc1OC | 1000 nM |  |
| COc1ccc(-c2csc(Nc3cccc4ccccc34)n2)cc1OC | > 32000 nM |  |
| Cc1ccc(Nc2nc(-c3ccccc3)cs2)nc1 | 7880 nM | t1/2 (Liver microsomes): 10 min |
| c1ccc(-c2cc(-c3csc(Nc4ccncc4)n3)on2)cc1 | 4420 nM |  |
| Cc1ccc(Nc2nc(C)cs2)nc1 | > 32000 nM |  |
| COc1ccc(NC(=O)c2csc(Nc3ccc(C)cn3)n2)cc1OC | 2440 nM |  |
| Cc1cccc(Nc2nc(-c3cc(-c4ccccc4)no3)cs2)n1 | 820 nM |  |
| Cc1ccc(Nc2nc3c(s2)Cc2ccccc2-3)nc1 | 2440 nM |  |
| FC(F)(F)c1csc(Nc2cc3ccccc3cn2)n1 | 8660 nM |  |
| COc1ccc(-c2csc(Nc3ccc(C)cn3)n2)cc1OC | 790 nM |  |
| COc1ccc(-c2csc(Nc3ccc(C(F)(F)F)cn3)n2)cc1OC | 2530 nM | permeability (MDCK [2]): 9.4 ×10⁻⁶ cm/s; permeability (MDCK [3]): 8.7 ×10⁻⁶ cm/s; t1/2 (Liver microsomes): 150 min |
| COc1ccc(-c2csc(Nc3cccc(C)n3)n2)cc1OC | 3010 nM |  |
| COc1ccc(-c2csc(Nc3ccc4ccccc4n3)n2)cc1OC | 430 nM | permeability (MDCK [2]): 9.2 ×10⁻⁶ cm/s; permeability (MDCK [3]): 8.9 ×10⁻⁶ cm/s; t1/2 (Liver microsomes): 69 min |
